Reference: ChEMBL document CHEMBL4689842, “EUbOPEN Chemogenomics Library wave 1” (2021)

Tested on: Fibroblast
Assay: Multiplex assay against human fibroblast
Assay type: toxicity, cell-based
Summary of the method: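 Four dyes were applied at seeding to live cells: Hoechst33342, BioTracker Green Microtubule Cytoskeleton Dye, MitoTracker Red and Annexin V Alexa Fluor 680. Imaging after compound addition used a CQ1 microscope at 37°C and 5% CO2. CellPathfinder machine-learning gating then sorted cells into Hoechst high-intensity objects or normal cells, normal cells into healthy, pyknosed or fragmented nuclei, and pyknosed cells into mitotic or apoptotic, with tubulin, mitochondrial-mass and membrane-permeability phenotypes given as per cents of healthy-nucleus cells.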

[1] = 12 h, 1 µM, compound concentration 1 uM, replicate 1
[2] = 12 h, 1 µM, compound concentration 1 uM, replicate 2
[3] = 12 h, 10 µM, compound concentration 10 uM, replicate 1
[4] = 12 h, 10 µM, compound concentration 10 uM, replicate 2
[5] = 24 h, 1 µM, compound concentration 1 uM, replicate 1
[6] = 24 h, 1 µM, compound concentration 1 uM, replicate 2
[7] = 24 h, 10 µM, compound concentration 10 uM, replicate 1
[8] = 24 h, 10 µM, compound concentration 10 uM, replicate 2
[9] = 48 h, 1 µM, compound concentration 1 uM, replicate 1
[10] = 48 h, 1 µM, compound concentration 1 uM, replicate 2
[11] = 48 h, 10 µM, compound concentration 10 uM, replicate 1
[12] = 48 h, 10 µM, compound concentration 10 uM, replicate 2

## Cc1cn(-c2cc(NC(=O)c3ccc(C)c(Nc4nccc(-c5cccnc5)n4)c3)cc(C(F)(F)F)c2)cn1 [NILOTINIB]
[1]
  Population Apoptotic (%): 62%
  Population Fragmented Nuclei (%): 36%
  Population Healthy Nuclei (%): 29%
  Population Hoechst High Intensity Objects (%): 8%
  Population Membrane Permeable-Phenotype (%): 16%
  Population Mitochondria Different-Phenotype (%): 20%
  Population Mitotic Cells (%): 37%
  Population Normal (%): 91%
  Population Pyknosed Nuclei (%): 34%
  Population Tubulin-Different-Phenotype (%): 83%
  Total Cell Count: 160
[2]
  Population Apoptotic (%): 25%
  Population Fragmented Nuclei (%): 1%
  Population Healthy Nuclei (%): 86%
  Population Membrane Permeable-Phenotype (%): 1%
  Population Mitochondria Different-Phenotype (%): 18%
  Population Mitotic Cells (%): 75%
  Population Pyknosed Nuclei (%): 11%
  Population Tubulin-Different-Phenotype (%): 10%
  Total Cell Count: 66
[3]
  Population Apoptotic (%): 78%
  Population Fragmented Nuclei (%): 42%
  Population Healthy Nuclei (%): 46%
  Population Hoechst High Intensity Objects (%): 44%
  Population Membrane Permeable-Phenotype (%): 4%
  Population Mitochondria Different-Phenotype (%): 0%
  Population Mitotic Cells (%): 21%
  Population Normal (%): 55%
  Population Pyknosed Nuclei (%): 10%
  Population Tubulin-Different-Phenotype (%): 2%
  Total Cell Count: 2441
[4]
  Population Apoptotic (%): 33%
  Population Fragmented Nuclei (%): 18%
  Population Healthy Nuclei (%): 72%
  Population Hoechst High Intensity Objects (%): 7%
  Population Mitochondria Different-Phenotype (%): 61%
  Population Mitotic Cells (%): 66%
  Population Normal (%): 92%
  Population Pyknosed Nuclei (%): 9%
  Population Tubulin-Different-Phenotype (%): 63%
  Total Cell Count: 73
[5]
  Population Apoptotic (%): 56%
  Population Fragmented Nuclei (%): 32%
  Population Healthy Nuclei (%): 29%
  Population Hoechst High Intensity Objects (%): 13%
  Population Membrane Permeable-Phenotype (%): 17%
  Population Mitochondria Different-Phenotype (%): 32%
  Population Mitotic Cells (%): 43%
  Population Normal (%): 86%
  Population Pyknosed Nuclei (%): 38%
  Population Tubulin-Different-Phenotype (%): 92%
  Total Cell Count: 159
[6]
  Population Apoptotic (%): 40%
  Population Fragmented Nuclei (%): 14%
  Population Healthy Nuclei (%): 79%
  Population Hoechst High Intensity Objects (%): 5%
  Population Membrane Permeable-Phenotype (%): 2%
  Population Mitochondria Different-Phenotype (%): 20%
  Population Mitotic Cells (%): 60%
  Population Normal (%): 94%
  Population Pyknosed Nuclei (%): 5%
  Population Tubulin-Different-Phenotype (%): 12%
  Total Cell Count: 67
[7]
  Population Apoptotic (%): 77%
  Population Fragmented Nuclei (%): 45%
  Population Healthy Nuclei (%): 45%
  Population Hoechst High Intensity Objects (%): 50%
  Population Membrane Permeable-Phenotype (%): 3%
  Population Mitochondria Different-Phenotype (%): 0%
  Population Mitotic Cells (%): 22%
  Population Normal (%): 49%
  Population Pyknosed Nuclei (%): 9%
  Population Tubulin-Different-Phenotype (%): 2%
  Total Cell Count: 2873
[8]
  Population Apoptotic (%): 0%
  Population Fragmented Nuclei (%): 12%
  Population Healthy Nuclei (%): 83%
  Population Hoechst High Intensity Objects (%): 2%
  Population Membrane Permeable-Phenotype (%): 1%
  Population Mitochondria Different-Phenotype (%): 42%
  Population Mitotic Cells (%): 100%
  Population Normal (%): 97%
  Population Pyknosed Nuclei (%): 4%
  Population Tubulin-Different-Phenotype (%): 30%
  Total Cell Count: 93
[9]
  Population Apoptotic (%): 67%
  Population Fragmented Nuclei (%): 32%
  Population Healthy Nuclei (%): 40%
  Population Hoechst High Intensity Objects (%): 16%
  Population Membrane Permeable-Phenotype (%): 10%
  Population Mitochondria Different-Phenotype (%): 29%
  Population Mitotic Cells (%): 32%
  Population Normal (%): 83%
  Population Pyknosed Nuclei (%): 26%
  Population Tubulin-Different-Phenotype (%): 72%
  Total Cell Count: 138
[10]
  Population Apoptotic (%): 100%
  Population Fragmented Nuclei (%): 19%
  Population Healthy Nuclei (%): 79%
  Population Hoechst High Intensity Objects (%): 11%
  Population Membrane Permeable-Phenotype (%): 5%
  Population Mitochondria Different-Phenotype (%): 2%
  Population Mitotic Cells (%): 0%
  Population Normal (%): 89%
  Population Pyknosed Nuclei (%): 1%
  Population Tubulin-Different-Phenotype (%): 5%
  Total Cell Count: 100
[11]
  Population Apoptotic (%): 47%
  Population Fragmented Nuclei (%): 45%
  Population Healthy Nuclei (%): 43%
  Population Hoechst High Intensity Objects (%): 61%
  Population Membrane Permeable-Phenotype (%): 4%
  Population Mitochondria Different-Phenotype (%): 0%
  Population Mitotic Cells (%): 52%
  Population Normal (%): 38%
  Population Pyknosed Nuclei (%): 10%
  Population Tubulin-Different-Phenotype (%): 2%
  Total Cell Count: 2935
[12]
  Population Apoptotic (%): 100%
  Population Fragmented Nuclei (%): 28%
  Population Healthy Nuclei (%): 65%
  Population Hoechst High Intensity Objects (%): 25%
  Population Membrane Permeable-Phenotype (%): 15%
  Population Mitochondria Different-Phenotype (%): 9%
  Population Mitotic Cells (%): 0%
  Population Normal (%): 74%
  Population Pyknosed Nuclei (%): 6%
  Population Tubulin-Different-Phenotype (%): 81%
  Total Cell Count: 66

## CCN1CCN(c2ccc(Nc3cc(N(C)C(=O)Nc4c(Cl)c(OC)cc(OC)c4Cl)ncn3)cc2)CC1 [INFIGRATINIB]
[1]
  Population Apoptotic (%): 55%
  Population Fragmented Nuclei (%): 28%
  Population Healthy Nuclei (%): 43%
  Population Hoechst High Intensity Objects (%): 24%
  Population Membrane Permeable-Phenotype (%): 2%
  Population Mitochondria Different-Phenotype (%): 12%
  Population Mitotic Cells (%): 44%
  Population Normal (%): 75%
  Population Pyknosed Nuclei (%): 27%
  Population Tubulin-Different-Phenotype (%): 23%
  Total Cell Count: 322
[2]
  Population Apoptotic (%): 77%
  Population Fragmented Nuclei (%): 63%
  Population Healthy Nuclei (%): 20%
  Population Hoechst High Intensity Objects (%): 38%
  Population Membrane Permeable-Phenotype (%): 18%
  Population Mitochondria Different-Phenotype (%): 27%
  Population Mitotic Cells (%): 22%
  Population Normal (%): 61%
  Population Pyknosed Nuclei (%): 16%
  Population Tubulin-Different-Phenotype (%): 45%
  Total Cell Count: 89
[3]
  Population Apoptotic (%): 61%
  Population Fragmented Nuclei (%): 31%
  Population Healthy Nuclei (%): 55%
  Population Hoechst High Intensity Objects (%): 13%
  Population Membrane Permeable-Phenotype (%): 5%
  Population Mitotic Cells (%): 38%
  Population Normal (%): 86%
  Population Tubulin-Different-Phenotype (%): 3%
  Total Cell Count: 195
[4]
  Population Apoptotic (%): 75%
  Population Fragmented Nuclei (%): 60%
  Population Healthy Nuclei (%): 26%
  Population Hoechst High Intensity Objects (%): 34%
  Population Membrane Permeable-Phenotype (%): 17%
  Population Mitochondria Different-Phenotype (%): 5%
  Population Mitotic Cells (%): 25%
  Population Normal (%): 65%
  Population Pyknosed Nuclei (%): 12%
  Population Tubulin-Different-Phenotype (%): 11%
  Total Cell Count: 98
[5]
  Population Apoptotic (%): 60%
  Population Fragmented Nuclei (%): 15%
  Population Healthy Nuclei (%): 44%
  Population Hoechst High Intensity Objects (%): 36%
  Population Membrane Permeable-Phenotype (%): 4%
  Population Mitochondria Different-Phenotype (%): 29%
  Population Mitotic Cells (%): 40%
  Population Normal (%): 63%
  Population Pyknosed Nuclei (%): 39%
  Population Tubulin-Different-Phenotype (%): 40%
  Total Cell Count: 259
[6]
  Population Apoptotic (%): 66%
  Population Fragmented Nuclei (%): 60%
  Population Healthy Nuclei (%): 27%
  Population Hoechst High Intensity Objects (%): 46%
  Population Membrane Permeable-Phenotype (%): 0%
  Population Mitochondria Different-Phenotype (%): 23%
  Population Mitotic Cells (%): 33%
  Population Normal (%): 53%
  Population Pyknosed Nuclei (%): 12%
  Population Tubulin-Different-Phenotype (%): 38%
  Total Cell Count: 90
[7]
  Population Apoptotic (%): 68%
  Population Fragmented Nuclei (%): 26%
  Population Healthy Nuclei (%): 61%
  Population Hoechst High Intensity Objects (%): 15%
  Population Mitochondria Different-Phenotype (%): 3%
  Population Mitotic Cells (%): 31%
  Population Normal (%): 84%
  Population Pyknosed Nuclei (%): 11%
  Population Tubulin-Different-Phenotype (%): 3%
  Total Cell Count: 191
[8]
  Population Apoptotic (%): 100%
  Population Fragmented Nuclei (%): 56%
  Population Healthy Nuclei (%): 32%
  Population Hoechst High Intensity Objects (%): 34%
  Population Membrane Permeable-Phenotype (%): 9%
  Population Mitochondria Different-Phenotype (%): 9%
  Population Mitotic Cells (%): 0%
  Population Normal (%): 65%
  Population Pyknosed Nuclei (%): 10%
  Population Tubulin-Different-Phenotype (%): 9%
  Total Cell Count: 99
